Diaphorase act: diaphorase activation or chemical reduction counter-screen. Diaphorase/resazurin coupled assay, resorufin fluorescence, 16 min; active compounds read high; 1 = vehicle wells, 0 = NADH-free wells. activation factor at 20 µM. actives 0.005% (n = 190,000). AID 1229;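 active = diaphorase activity raised at least twofold by the compound at 20 µM; inactive = activation factor below 2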
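Material: Purified diaphorase enzyme from Clostridium kluyveri | Buffer or medium: 50 mM HEPES pH 7.4 with 4.542 mM MgCl2, 0.005% Tween 20 | Times: 16 min enzyme reaction, ambient temperature | Signal: Red resorufin fluorescence at 544/590 nm excitation/emission | Measure: Increased resorufin signal from activators or reducing compounds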
G6PDH counter: L. mesenteroides G6PDH inhibition counter-screen | Purified L. mesenteroides G6PDH, diaphorase/resazurin coupled fluorescence, 45 min | inhibition, % at 5 µM | actives 0.12% (n = 200,000); in the data active = inhibition above about 50%
PMI act: increases human mannose-6-phosphate isomerase activity | actives 0.005% (n = 190,000) | purified human PMI, coupled resazurin fluorescence, 20 min; active compounds read high; 1 = vehicle control, 0 substrate-free wells | AID 1214 | activation factor at 20 µM | P34949;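 active = activation factor of 2 or more at 20 µM, relative to plate controls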
Target sequence (P34949 whole entry, looked up): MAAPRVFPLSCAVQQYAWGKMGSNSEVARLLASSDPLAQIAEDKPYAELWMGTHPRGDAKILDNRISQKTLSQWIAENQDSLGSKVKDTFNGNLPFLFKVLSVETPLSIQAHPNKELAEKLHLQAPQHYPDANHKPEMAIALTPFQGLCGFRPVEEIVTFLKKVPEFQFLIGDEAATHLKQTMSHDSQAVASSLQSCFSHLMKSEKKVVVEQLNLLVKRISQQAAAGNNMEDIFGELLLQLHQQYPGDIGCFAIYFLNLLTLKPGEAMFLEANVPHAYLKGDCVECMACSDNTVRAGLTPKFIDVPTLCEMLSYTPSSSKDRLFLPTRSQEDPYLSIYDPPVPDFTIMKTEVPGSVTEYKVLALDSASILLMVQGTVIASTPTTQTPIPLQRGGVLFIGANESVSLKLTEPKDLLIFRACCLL
Diaphorase inh: counter-screen for diaphorase-based assays: diaphorase inhibitors and chemical oxidizers; diaphorase resazurin-to-resorufin fluorescence, NADH, 16 min; bacterial (C. kluyveri) enzyme, not human; inhibition, % at 20 µM; actives 0.69% (n = 190,000); AID 1217;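 active = primary screen inhibition at 20 µM above a set limit, cut at about 50% in these data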;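 also: plate controls were DMSO with full reaction for no effect and wells lacking NADH for full effect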
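Test system: diaphorase enzyme from Clostridium kluyveri; amount: diaphorase at 0.14 U/mL in enzyme working solution; detection: fluorescence of resorufin formed from resazurin, Ex 544/Em 590 nm; times: reaction incubation of 16 min at room temperature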
DTT redox prof: compounds producing H2O2 with reducing agent – biochemical, NIH compound library profiling, artefact control for MLSCN library redox annotation, primary screen. DTT-dependent redox cycling H2O2, phenol red/HRP absorbance; 100% = 100 µM peroxide control, 0% = buffer. activation, % at 10 µM. actives 0.03% (n = 200,000). AID 878;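 active = activation of at least 50% relative to the plate's high and low controls in the primary single-dose screen; inactive = activation below 50%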;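 also: compound incubated with DTT at 0.8 mM final as the reducing agent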
PMI act satM6P: increases human PMI activity with near-saturating mannose 6-phosphate; P34949; coupled PMI enzyme assay, resazurin fluorescence, 20 min; active compounds read high; 1 = untreated enzyme, 0 = substrate-free blank; activation factor at 20 µM; actives 0.34% (n = 190,000); AID 1216;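 active = activation factor of 2 or more at 20 µM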
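Test system: human phosphomannose isomerase with PGI, G6PDH, diaphorase coupling enzymes; amount: 15 ng/mL PMI; incubation: enzyme reaction with compound 20 min at room temperature; technique: resorufin fluorescence (Ex 544/Em 590 nm) from resazurin via diaphorase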
Active calls of the source: *. Shown are actives, neighbours in structure and some others; about 1.1% of the full set was active somewhere.

SMILES	Diaphorase act	G6PDH counter	PMI act	Diaphorase inh	DTT redox prof	PMI act satM6P
COc1cc(CNc2ccc3[nH]c(=O)[nH]c3c2)ccc1OCC(=O)NC(C)(C)C	0.3	14	0.2	69*	0	0.3
COc1ccccc1-c1nnc2n1N=C(c1ccc(O)c(O)c1)CS2	0.5	32	0.6	51*	0	0.9
COc1ccc(CCNC(=O)CSc2nncs2)cc1	1	3	1	0	0	1.1
Cc1cc(NC(=S)Nc2cccc3ccccc23)n[nH]1	0.8	-2	0.7	16	0	0.7
O=C1NN=C(CSc2n[nH]c(=S)s2)CS1	0.7	1	0.9	31	0	2.1*
O=C1c2ccccc2NC2(CCCC2)N1O	1	7	1.2	2	0	1.2
COCc1cc(=O)n2[nH]c(-c3ccsc3-n3c(C)ccc3C)cc2n1	0.5	1	0.8	49	1	0.8
CC(=O)OCC(=O)Nc1ccccc1C	1.1	5	1.3	-12	-1	1.2
CN(C)c1cccc2c(C=C(C#N)C#N)ccc(N(C)C)c12	0.4	14	0.7	62*	0	0.4
O=c1/c(=C\c2cc([N+](=O)[O-])cc([N+](=O)[O-])c2O)sc2nc3ccccc3n12	0.5	-3	1.7	50*	-1	2.4*
CCOc1ccc(NC(=S)Nc2cccc3cnccc23)cc1	0.4	-2	0.4	55*	0	0.4
CCN1C(=O)/C(=C\N(C)C)S/C1=N\S(=O)(=O)c1ccc(C)cc1	0.9	9	1	12	0	1
Cc1cc(Cl)ccc1NC(=S)Nc1cccnc1	0.9	2	1	8	3	1
CCOc1ncnc2c1oc1nc(CC(C)C)c3c(c12)CC(C)(C)OC3	0.8	8	0.9	18	2	0.9
Cc1cc(-c2n[nH]c(=S)n2/N=C/c2cc([N+](=O)[O-])ccc2Cl)n[nH]1	0.5	10	0.7	50*	0	0.6
Cc1ccc(Cl)cc1NC1=C/C(=N\S(=O)(=O)c2cccs2)c2ccccc2C1=O	0.7	54*	0.7	30	0	0.8
CCCCCn1c(NC(=O)c2ccco2)c(S(=O)(=O)c2ccc(C)cc2)c2nc3ccccc3nc21	0.5	14	0.8	48	1	0.5
C#CCNC(=O)C1=C[C@H](c2ccc(C(F)(F)F)cc2)C[C@H](OCc2ccc(CO)cc2)O1	0.6	14	0.8	39	-1	0.7
O=C(OCC(=O)N1CCc2ccccc2C1)c1cccc([N+](=O)[O-])c1	0.9	-13	1	8	0	1
Cc1[nH]c(=O)c(C#N)c2c1CCCC2	0.9	2	0.9	7	1	0.9
O=C1C(Cl)=C(NCCN2CCCCC2)C(=O)c2ccccc21	0.9	51*	0.9	9	0	0.5
S=C(Nc1ccc2nc(-c3ccccn3)c(-c3ccccn3)nc2c1)N1CCOCC1	0.5	53*	1.1	51*	-1	1.1
O=C(c1ccc(S(=O)(=O)c2ccccc2)cc1)N1CCc2ccccc2C1	0.5	6	0.8	51*	0	0.4
COCCCNC(=S)NCCNc1nc2c(C)c(C)ccc2cc1C#N	1	14	1.7	3	0	2.8*
CCOc1cc(/C=N/Nc2cccc(C(=O)O)c2)ccc1OCC(=O)N1CCCCC1	0.9	2	1.7	8	0	2.3*
Cc1cc(OC(C)C(N)=O)nc(-c2ccccc2)n1 (configuration not stated)	1.1	2	1.1	-5	-1	1
CCN(CC)C(=O)Nc1ccc(Br)cc1	0.9	2	0.9	7	-3	0.9
